The IC50 is the concentration needed to halve the response being measured. Low values mean greater potency, high ones weaker potency. The term Ki denotes a dissociation constant, usually derived from enzyme kinetics or from competition with a known ligand. A higher Ki goes with lower affinity.

Calls of active or inactive are those of the source. No cut-off for these calls is given here.

Test [1] deals with T1, Fatty-acid amide hydrolase 1 (Homo sapiens, UniProt O00519).
T1 sequence (O00519 whole entry): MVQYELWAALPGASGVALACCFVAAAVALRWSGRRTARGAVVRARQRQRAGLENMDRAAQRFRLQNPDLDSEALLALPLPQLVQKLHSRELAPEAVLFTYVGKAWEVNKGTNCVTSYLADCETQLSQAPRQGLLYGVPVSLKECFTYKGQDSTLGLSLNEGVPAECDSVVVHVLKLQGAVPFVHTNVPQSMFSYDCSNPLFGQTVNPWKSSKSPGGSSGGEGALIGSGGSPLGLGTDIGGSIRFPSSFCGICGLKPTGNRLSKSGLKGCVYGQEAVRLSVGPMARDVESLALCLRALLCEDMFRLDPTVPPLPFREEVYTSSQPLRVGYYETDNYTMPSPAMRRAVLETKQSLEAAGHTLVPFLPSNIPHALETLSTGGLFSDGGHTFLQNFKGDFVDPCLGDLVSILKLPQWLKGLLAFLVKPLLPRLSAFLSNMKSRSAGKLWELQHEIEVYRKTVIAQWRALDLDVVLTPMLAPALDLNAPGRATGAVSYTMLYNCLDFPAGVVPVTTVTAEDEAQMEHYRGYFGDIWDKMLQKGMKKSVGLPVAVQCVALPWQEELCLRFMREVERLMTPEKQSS
Kind of test: Inhibition of human FAAH expressed in H4 cells. Format: cell-based. Summed up: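 Enzyme source: crude membrane homogenates from H4 cells transfected with human FAAH. Activity measured by a modified Omeir et al. method. IC50 taken from a four-parameter logistic fit of dose–response curves.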

Test [2] concerns Rattus norvegicus. Kind of test: Antinociceptive effect in rat persistent pain model assessed as suppression of formalin-induced paw flinches at 20 mg/kg, iv in presence of SR-141716A. Also on record: dose 20 mg/kg. Format: functional, organism-based. Summed up:
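CB1 antagonist SR141716A was given ip at 3 or 10 mg/kg at -30 min. Test compound (20 mg/kg) followed iv via jugular catheter at -15 min, then subcutaneous paw formalin at 0 min. Paw-flinch frequency was scored in Phase I (acute) and Phase II (persistent). Groups were compared with vehicle by Dunnett's test.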

Test [3] concerns the target T2, Cytosolic phospholipase A2 (Homo sapiens, UniProt P47712).
T2 sequence (P47712 whole entry): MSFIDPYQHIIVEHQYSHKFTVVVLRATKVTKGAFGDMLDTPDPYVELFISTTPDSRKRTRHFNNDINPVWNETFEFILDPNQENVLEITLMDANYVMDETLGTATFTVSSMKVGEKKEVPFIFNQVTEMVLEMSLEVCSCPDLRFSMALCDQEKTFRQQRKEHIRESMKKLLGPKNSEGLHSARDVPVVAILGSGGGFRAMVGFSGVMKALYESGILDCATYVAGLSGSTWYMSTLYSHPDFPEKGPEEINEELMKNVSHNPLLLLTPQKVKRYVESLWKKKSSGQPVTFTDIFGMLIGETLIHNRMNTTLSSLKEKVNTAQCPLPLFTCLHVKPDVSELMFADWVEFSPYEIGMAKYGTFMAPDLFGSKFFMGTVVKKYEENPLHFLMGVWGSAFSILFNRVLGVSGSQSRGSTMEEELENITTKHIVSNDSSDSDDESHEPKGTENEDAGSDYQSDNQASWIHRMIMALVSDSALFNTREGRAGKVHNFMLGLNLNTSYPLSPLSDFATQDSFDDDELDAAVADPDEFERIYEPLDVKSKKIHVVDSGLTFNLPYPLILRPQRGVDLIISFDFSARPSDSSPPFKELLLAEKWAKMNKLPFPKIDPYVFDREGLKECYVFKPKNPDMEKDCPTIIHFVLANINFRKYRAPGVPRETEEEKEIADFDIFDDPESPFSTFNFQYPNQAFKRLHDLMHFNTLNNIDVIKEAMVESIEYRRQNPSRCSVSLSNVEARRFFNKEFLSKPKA
Kind of test: Inhibition of cPLA2 activity.

Test [4] has as its system Rattus norvegicus. Kind of test: Effect on neuropathic pain in rat chung model assessed as reversal of tactile allodynia at 20 mg/kg, iv. Further details: dose 20 mg/kg. The class given is functional, organism-based.
In another test the target is Cannabinoid receptor 2 (Homo sapiens, UniProt P34972). Kind of test: Displacement of [3H]CP-55940 from CB2 receptor expressed in CHO cells. The class given is cell-based.
Sequence of Cannabinoid receptor 2 (P34972 whole entry): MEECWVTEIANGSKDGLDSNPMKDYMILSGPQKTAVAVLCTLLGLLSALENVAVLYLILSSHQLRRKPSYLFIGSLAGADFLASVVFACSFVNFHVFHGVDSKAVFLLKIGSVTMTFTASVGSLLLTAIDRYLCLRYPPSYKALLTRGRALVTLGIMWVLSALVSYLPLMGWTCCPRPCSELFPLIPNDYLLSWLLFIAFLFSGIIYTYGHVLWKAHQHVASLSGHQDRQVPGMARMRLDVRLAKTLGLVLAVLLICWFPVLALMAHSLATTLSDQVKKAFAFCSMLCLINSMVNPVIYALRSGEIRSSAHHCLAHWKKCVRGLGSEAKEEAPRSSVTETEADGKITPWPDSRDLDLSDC
The subject of test [5] is Rattus norvegicus. Kind of test: Antinociceptive effect in rat at 10 mg/kg, iv by thermal escape test. Format: functional, organism-based. Also on record: dose 10 mg/kg. Summed up:
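Rats were dosed iv with test compound at 0.1, 1 and 10 mg/kg, 15 min before exogenous anandamide (1 mg/kg, iv). Antinociception was read in the Hargreaves thermal escape test from 3 to 30 min after anandamide.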

The test system of test [6] is Rattus norvegicus. Kind of test: Antinociceptive effect in rat persistent pain model assessed as suppression of formalin-induced paw flinches at 20 mg/kg, iv relative to control. Also on record: dose 20 mg/kg. Format: functional, organism-based.
The next test addresses Cannabinoid receptor 1 (Homo sapiens, UniProt P21554). Kind of test: Displacement of [3H]CP-55940 from CB1 receptor expressed in HEK cells. The class given is cell-based, HEK293. For orientation: Displacement assays read how much labelled ligand stays bound in the presence of the test substance.

Sequence of Cannabinoid receptor 1 (P21554 whole entry): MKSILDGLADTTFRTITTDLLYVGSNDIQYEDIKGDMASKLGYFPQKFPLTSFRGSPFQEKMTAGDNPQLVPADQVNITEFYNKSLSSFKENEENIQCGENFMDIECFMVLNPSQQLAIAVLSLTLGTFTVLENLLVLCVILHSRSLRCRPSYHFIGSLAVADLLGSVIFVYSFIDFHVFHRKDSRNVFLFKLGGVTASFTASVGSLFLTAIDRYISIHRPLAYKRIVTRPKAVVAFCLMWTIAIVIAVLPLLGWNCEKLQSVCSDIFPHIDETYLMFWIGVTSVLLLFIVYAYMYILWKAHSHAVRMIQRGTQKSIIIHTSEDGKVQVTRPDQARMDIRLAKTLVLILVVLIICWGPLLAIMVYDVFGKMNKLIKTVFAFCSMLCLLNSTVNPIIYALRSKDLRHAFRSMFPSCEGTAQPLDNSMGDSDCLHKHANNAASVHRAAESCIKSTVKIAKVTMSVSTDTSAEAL

In the case of `CCOC(=O)CCCOc1cccc(-n2cnc(-c3ccccc3)c2-c2ccccc2)c1`, the half-maximal inhibitory concentration (IC50) in test [1] is 91 nM. For `Cc1nc(-c2ccccc2)c(-c2ccccc2)n1CCCCCCNC(=O)Oc1ccccc1F`, the result in the test with Rattus norvegicus [2] and in the test on Rattus norvegicus [5] was inactive. Besides, the Ki in test [3] came out at 15000 nM; on Cannabinoid receptor 2 it was 28000 nM; at Cannabinoid receptor 1, 23000 nM. Moreover, it took 2 nM to reach half-maximal inhibition in test [1] (IC50). Further, the result in the test on Rattus norvegicus [4] and with Rattus norvegicus [6] was Active.

In the case of `CCOC(=O)CC(CCCCCn1c(C)nc(-c2ccccc2)c1-c1ccccc1)C(C)C` (centres undefined), the concentration for half-maximal inhibition (IC50) in test [1] was over 100000 nM. On the same count and under the same terms, the result for `COC(=O)COc1cccc(-n2cnc(-c3ccccc3)c2-c2ccccc2)c1` reads 6500 nM; that for `CNC(=O)NCCCCCCn1c(C)nc(-c2ccccc2)c1-c1ccccc1`, over 10000 nM. The same measure, in the same setting: for `CCOC(=O)CCCCCCn1c(CC)nc(-c2ccccc2)c1-c1ccccc1` the value was 11 nM; for `CCc1nc(-c2ccccc2)c(-c2ccccc2)n1CCCCCCCC(=O)OC`, 31 nM. Take `Cc1nc(-c2ccccc2)c(-c2ccccc2)n1CCCCCC(NC(=O)Oc1ccccc1F)c1ccccc1` (centres undefined): the IC50 in test [1] was determined as 110 nM. The same measure, in the same setting: the result for `Cc1nc(-c2ccccc2)c(-c2ccccc2)n1CCCCCC(NC(=O)Oc1ccccc1F)C(C)C` (centres undefined) reads 250 nM; that for `Cc1nc(-c2ccc(F)cc2)c(-c2ccc(F)cc2)n1CCCCCCNC(=O)Oc1c(F)cccc1F`, 24 nM. Still for that read-out and setting: for `Cc1nc(-c2ccccc2)c(-c2ccccc2)n1CCCCCC(C)NC(=O)Oc1ccccc1F` (centres undefined) the value was 4.2 nM; for `CCOC(=O)CC(C)CCCCCn1c(C)nc(-c2ccccc2)c1-c1ccccc1` (centres undefined), 130 nM.

`CCOC(=O)CCCOc1ccc(-n2cnc(-c3ccccc3)c2-c2ccccc2)cc1` came in with an IC50 in test [1] of 64 nM.

In test [1], `CCOC(=O)CCCCCn1c(CC)nc(-c2ccccc2)c1-c1ccccc1` yielded an IC50 of 32 nM. Still for that read-out and setting: the result for `CCN(CCCCCCn1c(C)nc(-c2ccccc2)c1-c1ccccc1)C(=O)Oc1ccccc1F` reads over 100000 nM; that for `CNC(=O)CCCCCCn1c(C)nc(-c2ccccc2)c1-c1ccccc1`, 1700 nM. The same measure, in the same setting: the result for `Cc1nc(-c2ccccc2)c(-c2ccccc2)n1CCCCCCNC(=O)Nc1ccccc1` reads 10000 nM. In test [1], `Cc1nc(-c2ccccc2)c(-c2ccccc2)n1CCCCCCC(=O)N(C)C` returned an IC50 of 970 nM. Compared with the last compound, the IC50 is about 10-fold lower.

`CCOC(=O)CCCCOc1ccc(-n2cnc(-c3ccccc3)c2-c2ccccc2)cc1` registered a half-inhibitory concentration (IC50) in test [1] of over 10000 nM. The same measure, in the same setting: for `Cc1nc(-c2ccccc2)c(-c2ccccc2)n1CCCCCCNC(=O)Oc1ccccc1` the value was 5.3 nM.

Compound `Cc1nc(-c2ccc(F)cc2)c(-c2ccc(F)cc2)n1CCCCCCNC(=O)Oc1ccccc1F` had an IC50 in test [1] of 10 nM. Still for that read-out and setting: for `COC(=O)COc1ccc(-n2cnc(-c3ccccc3)c2-c2ccccc2)cc1` the value was 670 nM. Still for that read-out and setting: the result for `CCOC(=O)CCCCCCn1c(C)nc(-c2ccc(F)cc2)c1-c1ccc(F)cc1` reads 64 nM. Still for that read-out and setting: for `CCOC(=O)CC(CC)CCCCCn1c(C)nc(-c2ccccc2)c1-c1ccccc1` (centres undefined) the value was 9900 nM; for `CCCN(CCCCCCn1c(C)nc(-c2ccccc2)c1-c1ccccc1)C(=O)Oc1ccccc1F`, over 100000 nM. Take `CCC(CCCCCn1c(C)nc(-c2ccccc2)c1-c1ccccc1)NC(=O)Oc1ccccc1F` (centres undefined): in test [1], the midpoint of inhibition, the IC50, lay at 30 nM. That is a double-digit nanomolar value. Take `CCCCC/C=C\C/C=C\C/C=C\C/C=C\CCCC(=O)NCCO`: the result in the test on Rattus norvegicus [5] was inactive.

These data come from ChEMBL document CHEMBL1148024, “Novel inhibitors of fatty acid amide hydrolase” (Bioorg Med Chem Lett, 2007).
